In the library only some 2.9% were active in any assay of this set; here they are far more common.
OX1R antag-1: antagonists of human orexin 1 receptor. AID 434989. O43613. actives 0.43% (n = 330,000). inhibition, % at 5 µM. CHO/OX1R cells, Fluo-8 calcium fluorescence, orexin A;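 active = inhibition above its plate's threshold, mean inhibition of all tested compounds on the plate plus 3 SD, cut at about 37% in these data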;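 also: 0% = orexin A challenge wells and 100% = SB-334867-A antagonist wells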
Target sequence (O43613 whole entry, looked up): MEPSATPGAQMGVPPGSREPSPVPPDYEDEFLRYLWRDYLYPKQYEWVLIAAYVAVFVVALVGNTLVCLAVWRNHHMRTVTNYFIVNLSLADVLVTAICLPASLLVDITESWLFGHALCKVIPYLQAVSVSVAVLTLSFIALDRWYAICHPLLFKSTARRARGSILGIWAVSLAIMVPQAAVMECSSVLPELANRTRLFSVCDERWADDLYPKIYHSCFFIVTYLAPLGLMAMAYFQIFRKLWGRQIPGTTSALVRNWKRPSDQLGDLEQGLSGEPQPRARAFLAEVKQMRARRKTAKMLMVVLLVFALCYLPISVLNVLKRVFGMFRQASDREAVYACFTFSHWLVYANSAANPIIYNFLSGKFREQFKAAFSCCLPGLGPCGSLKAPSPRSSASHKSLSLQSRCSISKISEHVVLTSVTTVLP
CHO-K1 Ca ag: nonselective activator or artifact in parental CHO-K1 cells; AID 602248; actives 0.48% (n = 360,000); activation, % at 3 µM; Fluo-8 calcium fluorescence; scaled to maximal ATP response, vehicle zero; in the data active = activation above about 15%;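 also: untransfected CHO-K1 host cells lacking M1 receptor as counterscreen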
CHO-K1 Ca antag: nonselective inhibitor or artifact in parental CHO-K1 cells. inhibition, % at 3 µM. AID 602250. ATP-induced calcium, Fluo-8 fluorescence. actives 0.6% (n = 360,000);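 active = inhibition above a per-plate cutoff, the plate's mean sample inhibition plus 3 SD, cut at about 24% in these data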;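 also: 0% = DMSO plus EC80 ATP and 100% = DMSO alone without ATP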
OX1R antag-2: OX1R (human) antagonism; AID 485270; OX1R-expressing cells, FRET antagonist read-out; actives 1.8% (n = 330,000); inhibition, % at 6.6 µM; in the data active = inhibition mostly above about 38%, no sharp cut-off; inactive = mostly below about 40%;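 also: 0% = agonist challenge alone and 100% = reference antagonist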
CHO parental Ca: signal in parental CHO cells, OX1R antagonist counter-screen. parental CHO-K1, ATP-induced calcium, Fluo-8 fluorescence. inhibition, % at 5.6 µM. actives 0.63% (n = 330,000). AID 463079;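 active = inhibition above that plate's mean sample inhibition plus 3 SD, cut at about 26% in these data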;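 also: 0% = ATP-challenged DMSO wells and 100% = DMSO wells without ATP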
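Material: parental CHO cells / Compound: single nominal dose of 5.6 µM per compound / Signal: Fluo-8 fluorescence / Replicates: singlicate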
CHO-K1 Ca PAM: M1 PAM counterscreen hit in parental CHO-K1 cells. AID 602247. actives 0.02% (n = 360,000). ATP EC20, Fluo-8 calcium fluorescence; 0% at ATP EC20, 100% at ATP max. activation, % at 3 µM;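 active = activation above the run cutoff, the mean activation of all test compounds plus 3 SD, cut at about 40% in these data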;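 also: peak over basal fluorescence ratio in a 140 s read after ATP addition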
The depositor's hits bear a star; · = no result given.

SMILES	OX1R antag-1	CHO-K1 Ca ag	CHO-K1 Ca antag	OX1R antag-2	CHO parental Ca	CHO-K1 Ca PAM
O=C(/C=C/c1ccc(S(=O)(=O)N2CCOCC2)cc1)NCc1ccccc1F	-4	1	-15	2	-10	-14
COc1ccc(-[n+]2c(C)cc(/C=C3\Sc4ccccc4N3C)cc2C)cc1	31	21*	40*	56*	46*	-10
COc1ccc(C(=O)C2CCCN(S(=O)(=O)c3ccc(C(C)=O)cc3)C2)c(C)c1 (centres undefined)	31	16*	11	21	10	-9
COc1ccc(N2CCN(c3ccc(NC(=O)NN)cc3)CC2)cc1	-9	0	-10	3	-5	16
Cc1cc(C)n2nc(CNS(=O)(=O)c3ccc([N+](=O)[O-])cc3)nc2n1	5	1	-6	51*	9	2
O=C(O)COc1ccc2c(-c3ccccc3)cc(=O)oc2c1	-12	1	-8	22	15	16
CC(=O)O[C@H]1C[C@@]2(C)[C@@H](C[C@@H](O)[C@H]3[C@@]4(C)CC[C@@H](O)[C@@H](C)[C@@H]4CC[C@@]32C)/C1=C(\CCC=C(C)C)C(=O)O	-36	1	-12	13	-34	16
CC(=O)c1ccc(N2CCN(C(=O)c3cccs3)CC2)c(F)c1	-14	6	-7	18	-8	12
Cc1ccc(S(=O)(=O)Nc2ccc(C(=O)Nc3ccncc3)cc2)cc1	-2	1	-2	24	-5	23
COCc1c(C(=O)OCC(=O)N2c3ccccc3NC(=O)C2(C)C)oc2ccccc12	·	4	30*	·	·	-4
N=c1c(C(=O)NCc2ccc(F)cc2)cc2c(=O)n3ccccc3nc2n1CC1CCCO1 (centres undefined)	-24	-1	0	72*	-17	-2
NS(=O)(=O)c1cccc(NC(=O)COC(=O)c2ccccc2C(=O)c2ccccc2)c1	-15	2	-17	5	-9	13
Cc1ccsc1C1C=C(c2cccc(Br)c2)Nc2ncnn21 (centres undefined)	45*	7	6	51	-15	0
COc1ccc(CNC(=O)c2ccc(N3CCC4(CC3)CC(c3ccc(Cl)cc3)=NO4)c(N)c2)cc1	-2	·	·	17	-2	·
CCCc1cc(=O)[nH]c(SCC(=O)Nc2ccc(N3CCCCC3)cc2)n1	-12	0	-13	5	-13	12
COc1ccccc1NC(=S)NCC1CCCO1 (centres undefined)	-14	-1	24*	0	5	-14
Clc1ccc(-c2nnc(SCc3nc4ccccc4[nH]3)o2)c(Cl)c1	-5	1	3	28	-20	0
OCCNc1nc(-c2cccnc2)nc2ccccc12	-11	5	0	6	-3	1
COc1cc(-c2nc3cnccn3c2Nc2ccc(C(C)C)cc2)ccc1O	-8	4	-18	-3	37*	29
O=[N+]([O-])c1ccc(S(=O)(=O)N2CCN(c3ccc(N4CCOCC4)nn3)CC2)cc1	-9	0	11	46*	-7	-7
O=C(/C=C/c1ccc(OC(F)F)cc1)OCC(=O)N1CCc2ccccc21	1	0	-12	19	8	-12
COC(=O)c1cc2c(cc1Cl)N1CCCCCC1=NS2(=O)=O	-16	0	24*	2	-10	-21
O=C1N=C(N2C=CC(=C3C=CNC=C3)C=C2)/C(=C/N=NC(=O)c2ccccc2)S1	-12	0	-14	80*	1	16
O=C1CC(c2cccs2)CC2=C1C(c1ccccc1)n1ncnc1N2 (centres undefined)	-27	0	4	17	-27	10
O=S(=O)(CCSc1nc2ccccc2s1)c1nc2ccccc2s1	16	0	1	53*	-13	-16
SMILES	OX1R antag-1	CHO-K1 Ca ag	CHO-K1 Ca antag	OX1R antag-2	CHO parental Ca	CHO-K1 Ca PAM
O=C(Nc1cccnc1)c1cc(-c2cc(Cl)ccc2O)n[nH]1	-16	6	-1	67*	-18	9
CC(C)CCC1(CCO)C(=O)N=C(N)NC1=O (centres undefined)	·	1	-4	·	·	28
COc1ccc(C(CC(=O)c2ccc(C)cc2)Nc2ccc([N+](=O)[O-])cc2)cc1 (centres undefined)	-7	15*	14	19	-14	18
Cc1ccccc1OCCOC(=O)c1ccc(S(=O)(=O)N2CCCC2)cc1	11	0	-8	9	30*	12
CCn1nnc(-c2ccccc2NS(=O)(=O)c2ccc(C(=O)OC)cc2)n1	2	8	-13	9	-1	8
COC(=O)CCC(=O)N1CCOCCOCCOCC1	1	16*	-2	13	-3	23
Cc1cc(C(=O)N2CCC2(C)C(=O)O)nn1C(C)(C)C (centres undefined)	·	0	27*	·	·	-11
Nc1c(Cl)ncnc1N/N=C/c1ccncc1	0	-1	26*	34	-5	-20
Cc1nonc1OCCNCCNc1ccccc1[N+](=O)[O-]	-26	0	27*	20	-10	-12
Cc1nc2ccc(NS(=O)(=O)c3ccc4c(c3)OCCO4)cc2s1	45*	7	23	27	31	-1
CSc1ncccc1C(=O)OCC(=O)NCc1ccc2c(c1)OCO2	-7	0	5	18	-21	0
CCCc1cc(C(=O)N/N=C/c2cccn2C)cs1	-6	1	9	38	-2	3
COc1cc(NC(=O)c2cc(OC)c(OC)c(OC)c2)c2ncccc2c1	·	2	-3	·	·	5
C/C(=N\NC(=O)c1ccccc1)c1ccc(-n2ccnc2)cc1	1	0	28*	10	1	-14
CC(Oc1cccc(Cl)c1)C(=O)Nc1ccc(S(=O)(=O)N(C)C2CCN(C)CC2)cc1 (centres undefined)	10	9	-6	1	-2	13
O=C(O)c1ccc(-c2sc(Nc3ccccc3)n[n+]2-c2ccc(F)cc2)cc1	8	0	3	5	-12	1
Cc1nnc(SCC(=O)c2ccc(Cl)cc2)n(N)c1=O	7	0	-2	50*	10	2
CCCCn1c(N)c(N(CCOC)C(=O)Cn2c(=O)oc3ccccc32)c(=O)[nH]c1=O	-7	0	5	15	-1	-20
C=CCc1ccc(OCCOc2ccc(/C=N/n3cnnc3)cc2OCC)c(OC)c1	1	1	7	25	67*	-4
Cc1ccc(S(=O)(=O)NCc2cccc([N+](=O)[O-])c2)cc1	·	0	7	·	·	4
Brc1ccc(Nc2ncnc3[nH]ncc23)cc1	-20	0	-14	15	-6	16
Cc1ccc(NC(=O)COc2ccccc2C(N)=O)cc1S(=O)(=O)N1CCCCCC1	53*	15	27*	23	28	-22
c1ccc(-c2csc3ncnc(NCC4COc5ccccc5O4)c23)cc1 (centres undefined)	18	4	23	40	79*	17
